“And” between values parts separate entries of the source, which are not always exact repeats. Equal values may be shown once.
How the values were obtained:
[1] = test system: SS cells (homozygous sickle red blood cells); test: Antisickling study; assay type: cell-based, human; details: for inhibition of RBC sickling: hypoxia
Summary of the method: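 SS patient blood suspensions (20% hematocrit) were preincubated in air with 0, 1, 2 or 5 mM test compound (final DMSO <2%) at 37 °C for 1 h. They were then held under hypoxia (4% O2/96% N2) at 37 °C for 2 h. Aliquots were fixed in 2% glutaraldehyde without air exposure and scored microscopically for sickled cells. % inhibition was calculated against untreated control. Three biological replicates.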

[2] = cited from earlier work
Hb A = Hb A (Homo sapiens, UniProt P69905); test: Time-dependent Hb adduct formation in normal whole blood; assay type: in vitro ADME; details: for Hb modification (residual Hb adduct) at 24 h: normal whole blood, 2 mM compound; for remaining activity at 2000 µM: read-out: remaining activity at 24 h
Summary of the method: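 Normal donor whole blood (30% hematocrit) was incubated with 2 mM test compound at 37 °C for 24 h with shaking at 140 rpm. Aliquots taken at 0.5, 1, 2, 4, 6, 8 and 24 h were mixed 1:1 with sodium cyanoborohydride/borohydride mix (50 mM stock) to fix adducts. Samples were stored at −80 °C, then analysed by cation-exchange HPLC as %Hb modified versus time. Peak was found by visual inspection and AUC0–24 by linear trapezoidal rule.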

Hb = Hb (Homo sapiens, UniProt P69905); test: Incubation of VZHE004 with Hb for 3 days, UPLC-MS analysis; assay type: physicochemical; details: incubated with Hb for 3 days
sickle Hb (Hb S) = sickle Hb (Hb S) (Homo sapiens, UniProt P69905); test: Hb adduct formation study; assay type: cell-based; details: SS cells, 20% hematocrit, 2 mM compound, mean ± SD of three experiments
Summary of the method: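 SS cell suspensions (20% hematocrit) were incubated with test compound (final DMSO <2%) in air at 37 °C for 1 h, then under 4% O2/96% N2 at 37 °C for 2 h. Cells were PBS-washed and lysed in hypotonic buffer. Clarified hemolysate was run on weak cation-exchange HPLC, and modified Hb S was taken from elution patterns. Three biological replicates, mean ± SD.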

[3] = at all three concentrations (1, 2 and 5 mM)

For O=Cc1ccc(COc2ccc(Cl)cc2)o1 [5-CMFC, 5-((4-chlorophenoxy)methyl)-2-furan carbaldehyde], the “inhibition of RBC sickling” value [1, 3] was < 10%.

For O=Cc1ccc(CO)o1 [5-HMF, 5-hydroxymethyl-2-furfural, reference compound], the plasma half-life [2] is given as ~ 1 h, the “Hb modification (residual Hb adduct) at 24 h” value (Hb A) is given as ~ 2% and 1.1% and the remaining activity at 2000 µM (Hb A) is given as ~8%.

In the case of O=Cc1ccc(COc2ccccc2[N+](=O)[O-])o1 [5-NMFC, 5-((2-nitrophenoxy)methyl)-2-furan carbaldehyde], the “inhibition of RBC sickling” value [1, 3] is reported as < 10%, the “Hb modification (residual Hb adduct) at 24 h” value (Hb A) is reported as ~ 7% and the remaining activity at 2000 µM (Hb A) is reported as ~29%.

For O=Cc1ccc(COc2ccccc2)o1 [5-PMFC, 5-(Phenoxymethyl)-2-furan carbaldehyde], the “Hb modification (residual Hb adduct) at 24 h” value (Hb A) was ~ 7% and the remaining activity at 2000 µM (Hb A) was ~29%.

With CC(=O)OCc1ccc(C=O)o1 [VZHE004, (5-Formylfuran-2-yl)methyl Acetate] the “stability against hydrolytic cleavage of the ester (UPLC–MS)” value (Hb) was “intact”.

With COCc1ccc(C=O)o1 [VZHE005, 5-(Methoxymethyl)-2-furan Carboxadehyde] the “modified Hb (%)” value (sickle Hb (Hb S)) was 35.3 ± 11.6%.

With CC(C)(C)OC(=O)OCc1ccc(C=O)o1 [VZHE006, tert-Butyl((5-formylfuran-2-yl)methyl) Carbonate] the “modified Hb (%)” value (sickle Hb (Hb S)) was 50.0 ± 3.0%, the “fold antisickling potency over the other three esters and 5-HMF” value ([1]; 2 mM compound) was “roughly 3 fold” and the “inhibition of RBC sickling” value ([1]; 5 mM compound) was > 95%.

With CCOCc1ccc(C=O)o1 [VZHE011, 5-(Ethoxymethyl)-2-furan Carboxadehyde] the “modified Hb (%)” value (sickle Hb (Hb S)) was 40.4 ± 3.9%.

With COP(=O)(OC)OCc1ccc(C=O)o1 [VZHE014, (5-Formylfuran-2-yl)methyl Dimethyl Phosphate] the “modified Hb (%)” value (sickle Hb (Hb S)) was 19.7 ± 6.3% and the “inhibition of RBC sickling” value ([1]; 5 mM compound) was 43% and ~ 40%.

In the case of CCCOCc1ccc(C=O)o1 [VZHE015, 5-(Propoxymethyl)-2-furan Carboxadehyde], the “modified Hb (%)” value (sickle Hb (Hb S)) is reported as 39.7 ± 8.2%.

In the case of CC(C)OCc1ccc(C=O)o1 [VZHE016, 5-(Isopropoxymethyl)-2-furan Carboxadehyde], the “modified Hb (%)” value (sickle Hb (Hb S)) is reported as 36.4 ± 9.7% and the “inhibition of RBC sickling” value ([1]; 5 mM compound) is reported as < 10%.
